Experiment: S. cerevisiae growth inhibition in restrictive medium, OD615, pilot screen, restrictive growth control, yeast lifespan reduction project (AID 706);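 further: modified DeaD lifespan yeast strain shifted to restrictive glucose medium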
Settings: OD615, 48 h, at 10 µM, stronger effect = higher value;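 active means growth inhibition above a set limit, 3 SD over mean compound inhibition, in both replicates (cut at about 43% in these data); inconclusive means above the limit in only one replicate; inactive means at or below the limit in both replicates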
Summary of the method: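 Assay system: engineered S. cerevisiae DeaD strain; Buffer or medium: CSMM-D glucose medium; Dosing: 10 µM compound, 0.25% DMSO; Times: cell pre-growth 4 h, compound exposure 48 h, 30 °C; Detection: absorbance (optical density) measured at 615 nm.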

Growth inhibition, inactive:
Cc1nccn1-c1c2c(c(C#N)c3nc4ccccc4n13)CCC2 -2.89%, CCOC(=O)c1ccc(N=c2sc(C(=O)OC)cc(=O)n2CCCN2CCOCC2)cc1 -3.88%, Cc1ccccc1-n1c(Cn2c(=O)sc3ccccc32)nnc1SCC(=O)Nc1nccs1 -13%, Cc1cc(S(=O)(=O)N2CCN(c3ccc(F)cc3)CC2)c(C)s1 -7.43%, Cc1cccc(-n2c(Cc3cc(=O)[nH]c(=O)[nH]3)nnc2SCC(=O)NCC2CCCO2)c1 (stereo not given) -13.5%, CCOc1ccccc1Nc1ncnc2c1cnn2-c1ccccc1 -5.11%, CCC(C(=O)N1CC2(C)CC1CC(C)(C)C2)N1C(=O)c2ccccc2C1=O (stereo not given) -3.99%, CCN(CC)S(=O)(=O)c1ccc(C2CNC(=O)C2)cc1 (stereo not given) -3.95%, CC(CNCc1ccc2c(c1)OCO2)NCc1ccc2c(c1)OCO2 (stereo not given) -7.7%, CCCC(c1c(C)n(C)n(-c2ccccc2)c1=O)c1c(C)n(C)n(-c2ccccc2)c1=O -13.4%, CN1CCCc2cc3c(C(F)(F)F)cc(=O)oc3nc21 5.85%, O=C1CCCC2=C1C1(O)C(=O)c3ccccc3C1(O)O2 (stereo not given) -16%, Clc1ccc(CSc2nnc(-c3cccnc3)n2Cc2ccco2)c(Cl)c1 34.1%, O=C(Cn1cc2c(n1)CCCCC2)NC1CCN(Cc2ccccc2)CC1 2.45%, CCCn1c(C(O)c2ccc3c(c2)OCO3)nc2ccccc21 (stereo not given) -13.8%
